pIC50: −log10 of the molar value.
Molecular target: T1, Broad substrate specificity ATP-binding cassette transporter ABCG2 (Homo sapiens, UniProt Q9UNQ0)
T1 sequence (Q9UNQ0 whole entry): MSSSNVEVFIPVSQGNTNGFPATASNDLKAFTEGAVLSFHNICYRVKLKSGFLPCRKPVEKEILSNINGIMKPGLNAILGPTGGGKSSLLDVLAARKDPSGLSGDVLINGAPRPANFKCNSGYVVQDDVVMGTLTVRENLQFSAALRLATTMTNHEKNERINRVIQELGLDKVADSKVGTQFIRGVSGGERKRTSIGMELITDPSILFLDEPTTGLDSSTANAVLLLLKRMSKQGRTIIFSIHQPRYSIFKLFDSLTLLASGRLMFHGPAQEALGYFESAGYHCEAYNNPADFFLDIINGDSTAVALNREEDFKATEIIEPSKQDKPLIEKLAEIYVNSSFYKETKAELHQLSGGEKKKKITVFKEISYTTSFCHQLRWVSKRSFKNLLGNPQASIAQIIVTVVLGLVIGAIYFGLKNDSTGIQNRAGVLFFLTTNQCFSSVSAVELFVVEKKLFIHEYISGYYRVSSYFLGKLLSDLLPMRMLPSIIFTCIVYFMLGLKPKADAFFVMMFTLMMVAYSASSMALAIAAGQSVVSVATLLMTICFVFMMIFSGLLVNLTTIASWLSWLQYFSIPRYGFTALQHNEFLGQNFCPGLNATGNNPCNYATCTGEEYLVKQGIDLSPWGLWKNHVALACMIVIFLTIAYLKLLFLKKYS
Test: Inhibition of ABCG2 expressed in human NCI-H460/MX20 cells assessed as accumulation of ABCG2 substrate pheophorbide-A
Assay type: cell-based
Procedure, shortened: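 Cell-based assay in cells overexpressing ABCG2, measuring intracellular accumulation of the fluorescent ABCG2 substrate pheophorbide-a. Medium removed and cells washed with PBS before reading intracellular fluorescence. […] IC50 reported ± SD.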

Structure (SMILES)	pIC50
CO/C(=C\c1ccc(O)c(O)c1)C(=O)N/C=C/c1ccc(O)cc1	4.73
COC(Cc1ccc(O)cc1)C(=O)N/C=C/c1ccc(O)cc1 (configuration not stated)	< 4.00
CO/C(=C\c1ccc(O)cc1)C(=O)NCCc1ccc(O)cc1	4.60
CO/C(=C\c1ccc(OC)cc1)C(=O)N/C=C/c1ccc(O)cc1	5.19
O=C(/C=C/c1ccc(O)cc1)N/C=C/c1ccc(O)cc1	< 4.00
CO/C(=C\c1cc(Br)c(O)c(Br)c1)C(=O)N/C=C/c1ccc(OC(C)=O)cc1	4.63

Further lines, results first:

pIC50	Structure (SMILES)
4.81	CO/C(=C\c1ccccc1)C(=O)N/C=C/c1ccc(O)cc1
< 4.00	CO/C(=C\c1ccc(O)cc1)C(=O)NCC(O)c1ccc(O)cc1 (configuration not stated)
< 4.00	CO/C(=C\c1ccc(O)cc1)C(=O)O
< 4.00	CO/C(=C\c1ccc(OCc2ccccc2)cc1)C(=O)N/C=C/c1ccc(O)cc1
4.95	CO/C(=C\c1cc(Br)c(O)c(Br)c1)C(=O)N/C=C/c1ccc(O)cc1
< 4.00	COC(Cc1ccc(O)cc1)C(=O)NCCc1ccc(O)cc1 (configuration not stated)
